Converted amounts (≈) assume the structure as drawn. The source made the active and inactive calls. The calls are words filed in the database; no cut-off is given here.
Key:
Trypanosoma cruzi [1] = experiment: Antitrypanosomal activity against Trypanosoma cruzi Tulahuen 6 infected in Swiss mouse assessed as mouse survival at 100 mg/kg, po qd administered on day 8 post-infection measured on same day by microscopic analysis; type: functional, organism-based; parameters: dose 100 mg/kg
Trypanosoma cruzi [2] = experiment: Antitrypanosomal activity against Trypanosoma cruzi Tulahuen 6 infected in Swiss mouse assessed as mouse survival at 100 mg/kg, po qd administered on day 8 post-infection for 20 days followed by 10 days non-treatment period followed by three cycles of immunosuppression measured on day 58 post-infection by microscopic analysis; type: functional, organism-based; parameters: dose 100 mg/kg
Trypanosoma cruzi [3] = experiment: Antitrypanosomal activity against Trypanosoma cruzi Tulahuen 6 amastigotes infected in rat L6 cells after 96 hrs by colorimetric method; type: functional, organism-based; details: Tulahuen 6, L6, 96 h
Trypanosoma cruzi [4] = experiment: Antitrypanosomal activity against Trypanosoma cruzi Tulahuen 6 infected in Swiss mouse assessed as reduction in blood parasitemia at 20 mg/kg, po qd administered on day 8 post-infection for 10 days by microscopic analysis; type: functional, organism-based; parameters: dose 20 mg/kg
Outline: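 Infected Swiss mice dosed orally at 20 mg/kg once daily for up to 10 days starting day 8 pi; blood parasitemia followed by microscopy throughout dosing, scored as cleared or not during the dosing period.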

Mus musculus [5] = experiment: Toxicity in Swiss mouse at 20 mg/kg, po; details: in vivo
[6] = Plasma concentration in Swiss mouse at 20 mg/kg, po after 0.5 hrs by LC/MS analysis
[7] = Plasma concentration in Swiss mouse at 20 mg/kg, po after 24 hrs by LC/MS analysis
[8] = Kinetic aqueous solubility of the compound in phosphate buffer at pH 6.5 by nephelometric analysis
Mus musculus [9] = experiment: Toxicity in Swiss mouse assessed as weight loss at 25 mg/kg, po bid for 2.5 days; type: organism-based; parameters: dose 25 mg/kg, route oral; details: in vivo, 60 h
Outline: (§1)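 Acute toxicity by stepwise cumulative oral dosing in two mice per compound: 25 and/or 50 mg/kg twice daily for 2.5 days to […]; animals observed for 1 week after the last dose for adverse effects and weight loss.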

Trypanosoma cruzi [10] = experiment: Antitrypanosomal activity against Trypanosoma cruzi Tulahuen 6 infected in Swiss mouse assessed as mouse survival at 10 mg/kg, po qd administered on day 8 post-infection for 20 days measured on day 28 post-infection by microscopic analysis; type: functional, organism-based; parameters: dose 10 mg/kg
Outline: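 Outbred female Swiss mice (~8 weeks) infected with mouse-passaged Tulahuen TcVI trypomastigotes; oral dosing once daily for 20 days from day 8 post-infection, suspension in 0.5% HPMC, 0.4% Tween 80, 0.5% benzyl alcohol, 5% DMSO in water; blood parasitemia by microscopy (LOD 20 000 parasites/mL); mice with recurring parasitemia euthanized; survival counted per starting group; 10-day untreated period days 28–37.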

Mus musculus [11] = experiment: Toxicity in Swiss mouse assessed as weight loss at 50 mg/kg, po bid for 2.5 days; type: organism-based; parameters: dose 50 mg/kg, route oral; details: in vivo, 60 h; outline: as §1
[12] = Plasma clearance in Swiss mouse at 2 mg/kg, iv and 20 mg/kg, po by LC/MS analysis; type: ADME, organism-based
Cytochrome P450 3A4 = Cytochrome P450 3A4 (Homo sapiens, UniProt P08684); experiment: Inhibition of CYP3A4 in human liver microsomes assessed as 6beta-hydroxylation of testosterone
Cytochrome P450 3A4, sequence (P08684 whole entry): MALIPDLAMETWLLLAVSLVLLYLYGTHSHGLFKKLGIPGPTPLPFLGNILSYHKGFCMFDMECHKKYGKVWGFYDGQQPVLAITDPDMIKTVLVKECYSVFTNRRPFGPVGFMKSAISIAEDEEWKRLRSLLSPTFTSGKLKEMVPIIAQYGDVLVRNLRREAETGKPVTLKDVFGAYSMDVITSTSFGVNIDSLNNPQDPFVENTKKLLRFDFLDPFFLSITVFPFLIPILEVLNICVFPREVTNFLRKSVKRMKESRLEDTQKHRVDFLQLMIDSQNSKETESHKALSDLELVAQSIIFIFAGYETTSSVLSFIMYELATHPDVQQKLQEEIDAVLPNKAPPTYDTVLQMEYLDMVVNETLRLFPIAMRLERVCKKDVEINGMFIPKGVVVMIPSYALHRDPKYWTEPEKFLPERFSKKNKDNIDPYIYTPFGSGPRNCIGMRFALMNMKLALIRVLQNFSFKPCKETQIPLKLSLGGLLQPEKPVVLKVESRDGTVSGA

Trypanosoma cruzi [13] = experiment: Antitrypanosomal activity against Trypanosoma cruzi Tulahuen 6 infected in Swiss mouse assessed as mouse survival at 5 mg/kg, po qd administered on day 8 post-infection for 20 days measured on day 28 post-infection by microscopic analysis; type: functional, organism-based; parameters: dose 5 mg/kg
[14] = Half life in Swiss mouse at 20 mg/kg, po by LC/MS analysis; type: ADME, organism-based; parameters: dose 20 mg/kg, route oral; details: in vivo
Trypanosoma cruzi [15] = experiment: Antitrypanosomal activity against Trypanosoma cruzi Tulahuen 6 infected in Swiss mouse assessed as mouse survival at 5 mg/kg, po qd administered on day 8 post-infection measured on same day by microscopic analysis; type: functional, organism-based; parameters: dose 5 mg/kg
Trypanosoma cruzi [16] = experiment: Antitrypanosomal activity against Trypanosoma cruzi Tulahuen 6 infected in Swiss mouse assessed as mouse survival at 10 mg/kg, po qd administered on day 8 post-infection for 20 days followed by 10 days non-treatment measured on day 37 post-infection by microscopic analysis; type: functional, organism-based; parameters: dose 10 mg/kg
Trypanosoma cruzi [17] = experiment: Antitrypanosomal activity against Trypanosoma cruzi Tulahuen 6 infected in Swiss mouse assessed as mouse survival at 10 mg/kg, po qd administered on day 8 post-infection measured on same day by microscopic analysis; type: functional, organism-based; parameters: dose 10 mg/kg
[18] = Kinetic aqueous solubility of the compound in phosphate buffer at pH 2 by nephelometric analysis; details: phosphate buffer
[19] = Volume of distribution at steady state in Swiss mouse at 2 mg/kg, iv and 20 mg/kg, po by LC/MS analysis; type: ADME, organism-based; details: in vivo, read-out: Vdss
[20] = Partition coefficient, log D of the compound at pH 7.4 by chromatographic method; details: octanol/water
Trypanosoma cruzi [21] = experiment: Antitrypanosomal activity against Trypanosoma cruzi Tulahuen 6 infected in Swiss mouse assessed as mouse survival at 5 mg/kg, po qd administered on day 8 post-infection for 20 days followed by 10 days non-treatment measured on day 37 post-infection by microscopic analysis; type: functional, organism-based; parameters: dose 5 mg/kg
Trypanosoma cruzi [22] = experiment: Antitrypanosomal activity against Trypanosoma cruzi Tulahuen 6 infected in Swiss mouse at 5 mg/kg, po qd administered on day 8 post-infection for 20 days followed by 10 days non-treatment period followed by three cycles of immunosuppression measured on day 58 post-infection by PCR analysis; type: functional, organism-based; parameters: dose 5 mg/kg
[23] = Half life in Swiss mouse at 2 mg/kg, iv by LC/MS analysis; type: ADME, organism-based; parameters: dose 2 mg/kg, route intravenous; details: in vivo
Mus musculus [24] = experiment: Oral bioavailability in Swiss mouse at 20 mg/kg by LC/MS analysis; type: ADME, organism-based; details: in vivo

With O=C(Cn1ccnc1[N+](=O)[O-])NCc1ccccc1 the Activity (Trypanosoma cruzi [1]) was “Active” and the Activity (Trypanosoma cruzi [2]) was “inactive”.

With CC(C)(C)NC(=O)N1CCC(NC(c2ccc(C(F)(F)F)cc2)c2cccnc2)CC1 (stereo unspecified) the IC50 (Trypanosoma cruzi [3]) was 0.061 µM, the Activity (Trypanosoma cruzi [4]) was “inactive” and the Activity (Mus musculus [5]) was “Non-toxic”. The concentration at 0.5 h [6] was 3260 nM and the concentration at 24 h [7] was 1 nM.

In the case of O=C([C@@H](c1ccc(Cl)cc1)c1cccnc1)N1CCN(c2ccc(C(F)(F)F)cc2)CC1, the solubility kinetic [8] is reported as 1.6 µg/mL (≈ 3.48 µM), the Activity (Mus musculus [9]) is reported as “Non-toxic” and the Activity (Trypanosoma cruzi [10]) is reported as “Active”. For the same compound, the Activity (Mus musculus [11]) was “Non-toxic”, the clearance [12] was 7.7 mL/min/kg and the Activity (Mus musculus [5]) was “Non-toxic”. The IC50 (Cytochrome P450 3A4) was 15 µM, the Activity (Trypanosoma cruzi [13]) was “Active” and the half-life [14] was 8.2 h. The Activity (Trypanosoma cruzi [15]) was “Active”, the Activity (Trypanosoma cruzi [16]) was “Active” and the Activity (Trypanosoma cruzi [17]) was “Active”. For the same compound, the solubility kinetic [18] was greater than 100 µg/mL, the Vd [19] was 4.2 L/kg and the chromatographic logD [20] was 4.5. For the same compound, the Activity (Trypanosoma cruzi [21]) was “Active”, the Activity (Trypanosoma cruzi [22]) was “inactive” and the half-life [23] was 5.9 h. The F (Mus musculus [24]) was 64%.

From ChEMBL document CHEMBL3102812 (J Med Chem, 2013)
